“And” between values parts separate entries of the source, which are not always exact repeats. Equal values may be shown once.
Key:
[1] = tested on: pSrc, pAkt, Bcl2, Bcl-xL, survivin, cleaved PARP in SW620 and SW480^cld1 cells; assay: Immunoblotting of signaling and apoptosis markers; type: cell-based, human; conditions: PDS-0330 12.5 and 25μM
In short: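 Treated cells (vehicle or 12.5 and 25 μM) lysed. 10–30 μg protein per lane resolved by SDS-PAGE and immunoblotted, with enhanced chemiluminescence detection on film. Antibodies included p-Src (Tyr416), pAkt and total Akt, with GAPDH or β-actin as loading reference.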

human claudin-19 = biological target: T1, human claudin-19 (Homo sapiens, UniProt Q8N6F1); assay: Microscale thermophoresis; type: binding; conditions: 25 °C, duplicate acquisitions
T1 sequence (Q8N6F1 1-224): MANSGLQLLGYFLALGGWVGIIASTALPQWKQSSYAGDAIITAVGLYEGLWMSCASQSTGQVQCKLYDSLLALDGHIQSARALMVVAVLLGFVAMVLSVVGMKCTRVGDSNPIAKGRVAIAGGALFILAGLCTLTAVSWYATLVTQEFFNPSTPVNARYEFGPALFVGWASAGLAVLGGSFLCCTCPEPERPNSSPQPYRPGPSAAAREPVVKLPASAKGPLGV
In short: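 Microscale thermophoresis at 25 °C with 1 μM Cy3-labeled, detergent-purified claudin (human claudin-19, mouse claudin-4 or trypsinized human claudin-1) in HEPES pH 7.4/100 mM NaCl buffer. Test compound dissolved in DMSO and titrated from 135 μM to 4.1 nM. Affinity derived from duplicate acquisitions.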

[2] = Plasma pharmacokinetics in mice; type: in vivo; conditions: for AUC(0-t) / CL/F / Cmax / Tmax / Vd/F / half-life / AUC(0-inf): both, mouse, plasma, 5 mg/kg; for AUC(0-inf): AUC0−∞, mice
In short: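 I-6 given as a single 1 mg/kg intravenous dose to C57BL6 mice (n=5), with serial blood sampling. PDS-0330 given at 5 mg/kg by oral gavage or IP, with ~100 μl blood drawn from the maxillary vein at 5, 15, 30 min and 1, 2, 4, 6, 8, 24 h. Plasma levels in ng/ml; non-compartmental parameters.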

SW480^cld1 cells = assay: Transwell matrigel invasion assay; type: cell-based, human; conditions: PDS-0330 25μM; P < 0.0001 vs control and 20A
[3] = tested on: SW480^cld1, SW620 and HCT116 cells; assay: Screening of I-6 analogs by anoikis; type: cell-based, human; conditions: Suppl Fig3
In short: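 Anoikis induced by plating cells on poly-HEMA-coated culture plates. Apoptosis quantified with a cell death detection ELISA. Parental lines were cultured in RPMI with 10% FBS. Claudin-1-overexpressing SW480 and claudin-1-knockdown SW620 derivatives were used.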

[4] = Tissue bio-distribution in mice; type: in vivo; conditions: mouse, 5 mg/kg
HCT116 cells = assay: Cell viability; type: cell-based, human; conditions: claudin-1 deficient HCT116 cells; 72 hours
In short: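 Cells maintained in RPMI plus 10% FBS. Viability read with PrestoBlue reagent per kit protocol after 72 h exposure to test compound.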

[5] = Solubility in aqueous buffers; type: physicochemical; conditions: dissolved in DMSO to 135 μM for MST
[6] = biological target: T2, claudin-1/Src association (Homo sapiens, UniProt O95832); assay: Claudin-1 immunoprecipitation / Src immunoblot in SW620 cells; type: cell-based; conditions: 12.5μM and 25μM
T2 sequence (O95832 1-211): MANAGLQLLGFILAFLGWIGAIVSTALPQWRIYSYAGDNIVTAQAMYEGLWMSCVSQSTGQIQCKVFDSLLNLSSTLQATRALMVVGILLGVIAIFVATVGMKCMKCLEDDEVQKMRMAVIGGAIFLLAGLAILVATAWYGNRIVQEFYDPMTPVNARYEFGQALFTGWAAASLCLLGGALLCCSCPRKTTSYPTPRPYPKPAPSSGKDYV

O=C(NC(=S)Nc1ccc(-c2nc3ccccc3o2)cc1)c1ccc2ccccc2c1 [PDS-0330, N-((4-(benzo[d]oxazol-2-yl)phenyl)carbamothioyl)-2-naphthamide]
Akt activation [1]: suppressing Akt activation
Bcl-2 and Bcl-xL expression [1]: inhibiting
anti-apoptotic proteins Bcl2, Bcl-xL and Survivin ([1]; SW480^cld1 and SW620): decrease
apoptotic protein cleaved PARP ([1]; SW480^cld1 and SW620): increase
Src phosphorylation ([1]; SW620 and SW480^cld1): prevents Src phosphorylation
Kd (human claudin-19): 157 µM and ≥ 100 µM
mouse behavior or weight ([2]; 24 hours after a single PO and IP injection (5 mg/kg), data not shown): no change
AUC(0-t) ([2]; ip): 422 ng·h/mL
CL/F ([2]; ip): 245 mL/min/kg
Cmax ([2]; ip): 59.3 ng/mL
Tmax ([2]; ip): 2.8 h
Vd/F ([2]; ip): 126 L/kg
half-life ([2]; ip): 5.5 h
AUC(0-inf) ([2]; ip, PDS-0330 IP 5mg/kg): 442 ng·h/mL
AUC(0-t) ([2]; po): 53.4 ng·h/mL
CL/F ([2]; po): 1190 mL/min/kg
Cmax ([2]; po): 30.8 ng/mL
Tmax ([2]; po): 0.4 h
Vd/F ([2]; po): 1100 L/kg
half-life ([2]; po): 14.5 h
AUC(0-inf) ([2]; po, PDS-0330 PO 5mg/kg): 86 ng·h/mL
cell invasion (SW480^cld1 cells): significantly inhibited
potency in inducing cell death among I-6 analogs [3]: most potent
concentration at 2 h ([4]; both, liver, ip): 277 ng/g
concentration at 8 h ([4]; both, liver, ip): 807 ng/g
concentration at 2 h ([4]; both, liver, po): 17 ng/g
concentration at 8 h ([4]; both, liver, po): 5.8 ng/g
concentration at 24 h ([4]; both, liver, po): 10.5 ng/g
concentration at 24 h ([4]; both, lungs, ip): 93.7 ng/g
concentration at 24 h ([4]; both, lungs, po): 519 ng/g
concentration at 24 h ([4]; liver, ip): 407 ng/g
concentration at 2 h ([4]; lungs, ip): 338 ng/g
concentration at 8 h ([4]; lungs, ip): 76.9 ng/g
concentration at 2 h ([4]; lungs, po): 5 ng/g
concentration at 8 h ([4]; lungs, po): 473 ng/g
effect on cell growth/survival (HCT116 cells): no effect
solubility in aqueous buffers [5]: limited solubility
association of Src with claudin-1 [6]: significantly interferes
